The term Ki denotes a dissociation constant, usually derived from enzyme kinetics or from competition with a known ligand. The low end stands for higher affinity, the high end for lower affinity.

This note sets out measurements from ChEMBL document CHEMBL4396879, “Conjugation of Short Peptides to Dibenzodiazepinone-Type Muscarinic Acetylcholine Receptor Ligands Determines M2R Selectivity” (J Med Chem, 2019).

Common to all, as to assay type: cell-based
The target in assay [1] is Muscarinic acetylcholine receptor M2 and M5 (Homo sapiens) (UniProt P08172+P08912). The experiment in a line: Selectivity ratio of Ki for human muscarinic M5 receptor expressed in CHO-K9 cells to Ki for human muscarinic M2 receptor expressed in CHO-K9 cells. The procedure, abridged:
(§1)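 Ratio of mean Ki values. Each Ki came from an individual [3H]NMS competition experiment at the given CHO-hMxR subtype, converting IC50 to Ki by Cheng-Prusoff before averaging.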

Assay [2] has as its target T1, Muscarinic acetylcholine receptor M4 (Homo sapiens, UniProt P08173).
T1 sequence (P08173 whole entry): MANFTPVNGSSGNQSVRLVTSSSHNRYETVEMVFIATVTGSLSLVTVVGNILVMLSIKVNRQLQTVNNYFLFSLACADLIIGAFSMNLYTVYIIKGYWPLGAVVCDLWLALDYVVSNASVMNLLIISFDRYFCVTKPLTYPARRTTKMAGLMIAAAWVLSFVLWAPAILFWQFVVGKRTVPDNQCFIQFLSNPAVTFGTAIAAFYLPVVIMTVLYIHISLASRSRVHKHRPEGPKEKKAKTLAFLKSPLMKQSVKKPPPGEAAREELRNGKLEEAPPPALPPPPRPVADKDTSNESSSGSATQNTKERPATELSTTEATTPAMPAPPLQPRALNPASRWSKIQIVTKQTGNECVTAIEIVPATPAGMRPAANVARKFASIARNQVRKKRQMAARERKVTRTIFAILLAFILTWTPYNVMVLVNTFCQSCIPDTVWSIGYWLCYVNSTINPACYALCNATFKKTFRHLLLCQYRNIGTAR
Description: Displacement of [3H]-NMS from human muscarinic M4 receptor expressed in CHO-K9 cells after 3 hrs by microbeta2 scintillation counting method. The procedure, abridged: (§2)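 [3H]NMS competition binding on intact CHO-hMxR cells in L15 medium with 1% BSA, 3 h at 22 ± 1 °C with gentle shaking. [3H]NMS was 0.2 nM (M1, M2, M3), 0.1 nM (M4) or 0.3 nM (M5). […] Cells were lysed in urea/acetic acid/Triton and counted by liquid scintillation. Ki from Cheng-Prusoff. Triplicates, ≥3 experiments.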
For orientation: Loss of bound radioactivity is the signal in a displacement assay; it reports binding, not function.

In assay [3] the target is T2, Muscarinic acetylcholine receptor M5 (Homo sapiens, UniProt P08912).
T2 sequence (P08912 whole entry): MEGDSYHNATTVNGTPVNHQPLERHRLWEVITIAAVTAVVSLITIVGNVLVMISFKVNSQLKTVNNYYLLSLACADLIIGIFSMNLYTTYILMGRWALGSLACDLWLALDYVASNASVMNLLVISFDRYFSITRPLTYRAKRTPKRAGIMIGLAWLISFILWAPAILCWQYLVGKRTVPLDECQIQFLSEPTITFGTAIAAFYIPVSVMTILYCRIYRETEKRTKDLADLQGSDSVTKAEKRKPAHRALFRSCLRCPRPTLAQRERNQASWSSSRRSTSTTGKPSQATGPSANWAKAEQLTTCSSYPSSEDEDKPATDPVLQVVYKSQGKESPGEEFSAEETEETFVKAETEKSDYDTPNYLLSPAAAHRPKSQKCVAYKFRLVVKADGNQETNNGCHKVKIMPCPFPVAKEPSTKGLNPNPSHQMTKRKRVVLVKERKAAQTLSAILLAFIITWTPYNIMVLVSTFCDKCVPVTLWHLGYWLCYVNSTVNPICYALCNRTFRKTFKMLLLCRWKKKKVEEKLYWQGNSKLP
Description: Displacement of [3H]-NMS from human muscarinic M5 receptor expressed in CHO-K9 cells after 3 hrs by microbeta2 scintillation counting method. The method in brief: as §2

Assay [4] deals with Muscarinic acetylcholine receptor M2 and M4 (Homo sapiens) (UniProt P08173+P08172). Description: Selectivity ratio of Ki for human muscarinic M4 receptor expressed in CHO-K9 cells to Ki for human muscarinic M2 receptor expressed in CHO-K9 cells. The procedure, abridged:
as §1

Assay [5] addresses T3, Muscarinic acetylcholine receptor M1 (Homo sapiens, UniProt P11229).
T3 sequence (P11229 whole entry): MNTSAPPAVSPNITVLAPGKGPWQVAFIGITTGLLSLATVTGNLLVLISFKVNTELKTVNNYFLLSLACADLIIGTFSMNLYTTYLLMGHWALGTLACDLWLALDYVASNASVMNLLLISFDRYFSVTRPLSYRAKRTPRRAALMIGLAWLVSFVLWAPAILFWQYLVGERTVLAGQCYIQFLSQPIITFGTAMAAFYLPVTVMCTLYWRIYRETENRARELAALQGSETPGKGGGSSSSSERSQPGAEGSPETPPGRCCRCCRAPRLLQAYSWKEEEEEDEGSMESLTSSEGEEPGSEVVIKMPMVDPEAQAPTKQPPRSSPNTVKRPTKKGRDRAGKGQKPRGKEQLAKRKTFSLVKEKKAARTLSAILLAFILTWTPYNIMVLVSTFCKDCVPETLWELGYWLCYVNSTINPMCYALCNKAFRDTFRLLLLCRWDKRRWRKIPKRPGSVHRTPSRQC
Description: Displacement of [3H]-NMS from human muscarinic M1 receptor expressed in CHO-K9 cells after 3 hrs by microbeta2 scintillation counting method. The method in brief:
as §2

The target of assay [6] is T4, Muscarinic acetylcholine receptor M2 (Homo sapiens, UniProt P08172).
T4 sequence (P08172 whole entry): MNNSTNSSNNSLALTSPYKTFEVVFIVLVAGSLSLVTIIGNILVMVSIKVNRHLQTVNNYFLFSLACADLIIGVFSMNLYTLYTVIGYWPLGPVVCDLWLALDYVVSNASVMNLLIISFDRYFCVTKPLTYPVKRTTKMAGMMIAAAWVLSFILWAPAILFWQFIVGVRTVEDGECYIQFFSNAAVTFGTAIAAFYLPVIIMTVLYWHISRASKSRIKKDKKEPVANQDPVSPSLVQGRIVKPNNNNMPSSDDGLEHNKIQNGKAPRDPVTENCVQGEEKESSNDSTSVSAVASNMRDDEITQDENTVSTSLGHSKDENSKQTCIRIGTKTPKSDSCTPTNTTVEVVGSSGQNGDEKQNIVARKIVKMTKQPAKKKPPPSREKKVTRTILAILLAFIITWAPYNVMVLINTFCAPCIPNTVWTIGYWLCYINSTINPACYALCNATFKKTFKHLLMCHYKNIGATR
Description: Displacement of [3H]-NMS from human muscarinic M2 receptor expressed in CHO-K9 cells after 3 hrs by microbeta2 scintillation counting method. The procedure, abridged: as §2

The target in assay [7] is Muscarinic acetylcholine receptors; M2 & M3 (Homo sapiens) (UniProt P20309+P08172). The experiment in a line: Selectivity ratio of Ki for human muscarinic M3 receptor expressed in CHO-K9 cells to Ki for human muscarinic M2 receptor expressed in CHO-K9 cells. The procedure, abridged: as §1
Assay [8] deals with Muscarinic acetylcholine receptor M3 (Homo sapiens, UniProt P20309). Description: Displacement of [3H]-NMS from human muscarinic M3 receptor expressed in CHO-K9 cells after 3 hrs by microbeta2 scintillation counting method. The method in brief:
as §2

The target of assay [9] is Muscarinic acetylcholine receptors; M1 & M2 (Homo sapiens) (UniProt P11229+P08172). The experiment in a line: Selectivity ratio of Ki for human muscarinic M1 receptor expressed in CHO-K9 cells to Ki for human muscarinic M2 receptor expressed in CHO-K9 cells. The procedure, abridged: as §1

SMILES strings stand for the structures. Bounds are passed on as bounds.

Muscarinic acetylcholine receptors; M2 & M3 (Homo sapiens), sequence (P20309 whole entry, looked up, one chain of several): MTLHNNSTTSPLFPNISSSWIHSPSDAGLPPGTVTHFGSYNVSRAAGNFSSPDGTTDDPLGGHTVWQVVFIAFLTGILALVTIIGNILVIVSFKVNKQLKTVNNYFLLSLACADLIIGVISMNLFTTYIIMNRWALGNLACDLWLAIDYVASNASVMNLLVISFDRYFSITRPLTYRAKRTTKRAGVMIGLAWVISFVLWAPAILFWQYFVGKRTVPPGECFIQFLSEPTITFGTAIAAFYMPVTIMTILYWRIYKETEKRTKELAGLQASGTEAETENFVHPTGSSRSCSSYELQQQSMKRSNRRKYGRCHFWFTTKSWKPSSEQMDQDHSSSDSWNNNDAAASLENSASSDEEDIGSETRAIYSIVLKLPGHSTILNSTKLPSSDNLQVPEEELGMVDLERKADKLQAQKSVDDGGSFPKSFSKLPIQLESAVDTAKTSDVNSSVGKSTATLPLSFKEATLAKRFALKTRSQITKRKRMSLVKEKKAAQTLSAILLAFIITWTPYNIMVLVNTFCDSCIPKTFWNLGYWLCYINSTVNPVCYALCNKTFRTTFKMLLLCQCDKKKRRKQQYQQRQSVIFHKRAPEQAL
Muscarinic acetylcholine receptor M3, sequence (P20309 whole entry): as the sequence (P20309 whole entry, looked up, one chain of several) above

Consider `CC(=O)N[C@@H](CCCCN)C(=O)N[C@@H](C)C(=O)N[C@@H](CCCNC(=N)N)C(=O)NCCCCC1CCN(CC(=O)N2c3ccccc3NC(=O)c3ccccc32)CC1`, for which the Ratio Ki in assay [1] was 56; in assay [4], 12; in assay [7], 350; in assay [9] it was 15. For the same molecule, the inhibitory constant (Ki) in assay [2] was 89.1 nM; in assay [3], 427 nM; in assay [5], 115 nM; in [6] it was 7.76 nM; in assay [8], 2690 nM.

With `CC(=O)N[C@@H](CCC(N)=O)C(=O)N[C@@H](CC(C)C)C(=O)NCCCCC1CCN(CC(=O)N2c3ccccc3NC(=O)c3ccccc32)CC1`, the Ratio Ki is 4.9 in [1], 3.6 in [4], above 27 in assay [7] and 3.4 in [9]. Also, the Ki in assay [2] was 1070 nM; in assay [3], 1510 nM; in assay [5], 1050 nM; in assay [6] it was 309 nM; in assay [8], above 10000 nM.

`CC(=O)N[C@@H](Cc1ccc(O)cc1)C(=O)N[C@@H](C)C(=O)N[C@@H](CCCCN)C(=O)NCCCCC1CCN(CC(=O)N2c3ccccc3NC(=O)c3ccccc32)CC1`: the Ratio Ki in assay [1] is 23; in [4], 5.9; in assay [7], 550; in assay [9], 19. The inhibitory constant (Ki) is 57.5 nM in [2]; 209 nM in [3]; 178 nM in assay [5]; 9.33 nM in [6]; 5010 nM in assay [8].

Consider `CC(=O)N[C@@H](CCCCN)C(=O)N[C@@H](C)C(=O)N[C@@H](Cc1ccc(O)cc1)C(=O)NCCCCC1CCN(CC(=O)N2c3ccccc3NC(=O)c3ccccc32)CC1`, for which the Ratio Ki in [1] was determined as 53; in assay [4], 5.8; in [7], 160; in assay [9] it was 14. Further, the Ki is 23.4 nM in assay [2]; 224 nM in assay [3]; 58.9 nM in assay [5]; 4.27 nM in assay [6]; 661 nM in [8].

`CCC(=O)NCCCCC1CCN(CC(=O)N2c3ccccc3NC(=O)c3ccccc32)CC1`: the Ratio Ki was found to be 98 in assay [1], 2.7 in assay [4], 69 in assay [7] and 1.1 in assay [9]. The Ki was 209 nM in assay [2]; 7080 nM in assay [3]; 85.1 nM in assay [5]; 79.4 nM in [6]; 5370 nM in [8].

For the molecule `CC(=O)N[C@@H](C)C(=O)N[C@@H](C)C(=O)NCCCCC1CCN(CC(=O)N2c3ccccc3NC(=O)c3ccccc32)CC1`, the Ratio Ki was determined as 62 in assay [1], 3.7 in [4], 59 in assay [7] and 14 in assay [9]. Further, the Ki was 79.4 nM in [2]; 1350 nM in [3]; 302 nM in assay [5]; 22.9 nM in [6]; 1380 nM in assay [8].

With `CC(=O)N[C@@H](C)C(=O)N[C@@H](C)C(=O)NCCN1CCN(CCCCC2CCN(CC(=O)N3c4ccccc4NC(=O)c4ccccc43)CC2)CC1`, the Ratio Ki in assay [1] was 1100; in assay [4], 7.5; in [7], 370; in assay [9], 7.5. In addition, the Ki was 2.45 nM in assay [2]; 457 nM in assay [3]; 3.16 nM in assay [5]; 0.427 nM in assay [6]; 155 nM in assay [8].

As for `CC(=O)N[C@@H](Cc1ccc(O)cc1)C(=O)N[C@@H](CCCCN)C(=O)NCCN1CCN(CCCCC2CCN(CC(=O)N3c4ccccc4NC(=O)c4ccccc43)CC2)CC1`, the Ratio Ki worked out at 1900 in assay [1], 13 in assay [4], 220 in assay [7] and 32 in assay [9]. Further, the inhibitory constant (Ki) in assay [2] was 0.912 nM; in [3] it was 141 nM; in [5], 2.14 nM; in assay [6], 0.0794 nM; in assay [8], 16.2 nM.

With `CC(=O)N[C@@H](Cc1ccc(O)cc1)C(=O)N[C@@H](CCCCN)C(=O)NCCCCC1CCN(CC(=O)N2c3ccccc3NC(=O)c3ccccc32)CC1`, the Ratio Ki amounted to 15 in [1], 6.6 in assay [4], 210 in [7] and 1.8 in assay [9]. Besides, the Ki in assay [2] was 295 nM; in assay [3] it was 708 nM; in assay [5], 87.1 nM; in assay [6] it was 46.8 nM; in [8], 10000 nM.

`N=C(N)NCCC[C@H](N)C(=O)NCCCCC1CCN(CC(=O)N2c3ccccc3NC(=O)c3ccccc32)CC1`: the Ratio Ki in [1] was determined as 410; in assay [4], 9.8; in assay [7] it was 260; in assay [9], 18. In addition, the inhibitory constant (Ki) in assay [2] is 56.2 nM; in assay [3], 2400 nM; in assay [5], 107 nM; in assay [6] it was 5.37 nM; in assay [8], 1260 nM.

For `CN1CC=C(c2nsnc2OCCCN2CCN(CCCCC3CCN(CC(=O)N4c5ccccc5NC(=O)c5ccccc54)CC3)CC2)CC1`, the Ratio Ki in assay [1] was found to be 230; in assay [4], 35; in assay [7], 180; in assay [9] it was 20. Besides, the Ki was 2.57 nM in assay [2]; 33.9 nM in assay [3]; 1.45 nM in assay [5]; 0.0794 nM in assay [6]; 13.2 nM in [8].
